FN deposition inh = inhibitors of fibronectin matrix deposition, primary screen, AH1F cells, Alexa488-fibronectin fluorescence, plate reader; 0.086% of 350,000 active; inhibition, % at 12.6 µM; AH1F fibroblasts, overnight;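 active means mean inhibition across replicates of 30% or more, regardless of how many single replicates reach that level; inconclusive means mean under 30% yet at least half of replicates reach 30%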
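test system = AH1F fibroblasts assembling fluorescent fibronectin matrix | quantity = 10000 AH1F cells per well | buffer or medium = DMEM plus 2% serum, read in PBS | doses = single dose, pinned | incubation = 1 h cell attachment, overnight exposure to compound and label | detection = fluorescence at 485 nm excitation, 525 nm emission | read-out basis = inhibition from reduced deposited-fibronectin fluorescence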
aSyn 5UTR inh = MLPCN primary screen, SNCA 5' untranslated region | alpha-synuclein 5'UTR reporter, inhibitor activity | inhibition, % (tested at 7.5 µM) | 0.82% of 300,000 active; in the data active means inhibition above about 60%; inconclusive means no clear call, values can overlap the other calls;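 further: H4 neuroglioblastoma cells stably carrying SNCA 5'UTR luciferase fusion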
EWS-Fli inh = EWS/Fli-driven NR0B1 reporter inhibitors, primary screen, A673 cells, NR0B1 luciferase, luminescence, MLPCN library; viability-normalised; 0.67% of 350,000 active; inhibition, % at 12.6 µM;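 active means mean inhibition of at least 50% after viability correction, with every replicate also passing that limit; inconclusive means mean reaches 50% but only one of two replicates passes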;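 further: firefly luciferase signal divided by Alamar Blue viability fluorescence both relative to DMSO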
LMP1 NFkB inh = EBV LMP1-driven NF-kappaB luciferase reporter inhibitors, primary screen, cell-based, luminescence, single point | LMP1-induced NF-kappaB luciferase reporter cells | inhibition, % at 12.5 µM | 0.69% of 350,000 active | AID 504558, 2011; in the data active means inhibition above about 41%; inconclusive means no clear call, values can overlap the other calls
PAX8 reporter = inhibitors of PAX8-driven TPO luciferase reporter, primary screen, RMG-I cells, single concentration. 1.2% of 360,000 active. AID 652154, 2013. inhibition, % at 12.6 µM. SteadyGlo, 24 h;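 active means mean replicate inhibition at least 60% with every replicate also reaching 60%; inconclusive means only one of the two criteria is met; inactive means mean below 60% and not all replicates reaching 60%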;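 further: luciferase light reporting Pax8 driven TPO promoter activity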
Shn3 3UTR inh = reduction of Shn3 3'UTR firefly luciferase signal, primary screen, Schnurri-3 inhibitor project, cell-based, Clone20 osteoblasts, set 2. Clone20 osteoblast Shn3 3'UTR firefly luciferase, 24 h. inhibition, % at 12.5 µM. 0.52% of 360,000 active. AID 588674, 2011;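 active means mean inhibition of at least 75% with every replicate also reaching 75%; inconclusive means mean inhibition at least 75% but some replicate below; inactive means mean inhibition below 75%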
Large screens that a line does not name were inactive; ! = a repeat was not active. Most compounds without a hit are left out; they make up all but 2.1% or so of the library.

CC(C)(C)c1ccc(-n2ncc3c2CCCC3NC(=O)CCN2CCCC2=O)cc1 (stereo unspecified)	Shn3 3UTR inh 88
COc1ccccc1-c1noc(-c2ccccc2)n1	LMP1 NFkB inh 47 (no result: FN deposition inh, EWS-Fli inh, PAX8 reporter)
COc1ccc(CC(=O)N2N=C(c3ccncc3)CC2(O)C(F)(F)F)cc1 (stereo unspecified)	EWS-Fli inh 53
O=C(CCc1ccccc1)Nc1ccnn1C1CCN(C/C=C/c2ccccc2)CC1	none
C[C@@H]1CN([C@@H](C)CO)C(=O)c2cccc(NC(=O)CCCCCC(=O)Nc3ccccc3N)c2O[C@H]1CN(C)Cc1ccc(Cl)c(Cl)c1	none (no result: aSyn 5UTR inh, LMP1 NFkB inh, Shn3 3UTR inh)
O=c1c2sc(-c3ccccc3)cc2nc2n1CCC2	aSyn 5UTR inh 82 (no result: EWS-Fli inh)
CCCNC1=C(N(C(C)=O)c2cccc(F)c2)C(=O)c2ccccc2C1=O	aSyn 5UTR inh 92, PAX8 reporter 109
COc1ccc(NC(=O)Nc2nc(C(N)CC(C)C)cs2)cc1 (stereo unspecified)	none (no result: aSyn 5UTR inh, LMP1 NFkB inh)
Cc1ccc(-c2cnc3c(c2)C(=O)N([C@@H](C)CO)C[C@@H](C)[C@H](CN(C)CC2CCCCC2)O3)cc1	none (no result: FN deposition inh, aSyn 5UTR inh, LMP1 NFkB inh, PAX8 reporter, Shn3 3UTR inh)
Cc1cc(C(C)(C)CC(C)(C)C)ccc1OCCOCC[N+](C)(C)Cc1ccccc1	PAX8 reporter 72, Shn3 3UTR inh 88 (no result: aSyn 5UTR inh)
COc1ccc(NC(=O)Nc2ccc3c(c2)C(=O)N(C)C[C@H](OC)[C@@H](C)CN[C@@H](C)CO3)cc1	none (no result: aSyn 5UTR inh, LMP1 NFkB inh, Shn3 3UTR inh)
CN(C)c1ccc(/C=C2\SC(N3CCCCC3)=NC2=O)cc1	EWS-Fli inh 51
Cc1ccnc(NC(c2cccnc2)c2ccc3cccnc3c2O)c1 (stereo unspecified)	none
Cc1nc(C)n(C(C)CNC(=O)c2ccco2)n1 (stereo unspecified)	LMP1 NFkB inh 45
COc1ccccc1NC(=O)N1C[C@@H]2[C@H](c3ccccc31)[C@@H](CO)N2C(=O)c1ccccc1	none (no result: FN deposition inh, aSyn 5UTR inh, LMP1 NFkB inh, Shn3 3UTR inh)
COc1cccc(-c2sc3ccccc3c2-c2ccc(OCCN(C)C)cc2)c1	LMP1 NFkB inh 89, PAX8 reporter inconclusive (no result: aSyn 5UTR inh)
Cc1nc(=S)c2c([nH]1)-c1ccccc1CC21CCCCC1	EWS-Fli inh 54
Cc1ccc(S(=O)(=O)N2CCN(c3ncnc4sccc34)CC2)cc1	Shn3 3UTR inh 87.1 (no result: PAX8 reporter)
NC(=O)CCCn1c(C(=O)c2ccc(Cl)cc2)c2ccc([N+](=O)[O-])cc2[n+]1[O-]	none
C[C@@H]1CN([C@@H](C)CO)C(=O)c2cc(NC(=O)Cn3cnnn3)ccc2O[C@@H]1CN(C)Cc1ccc(Oc2ccccc2)cc1	none (no result: FN deposition inh, aSyn 5UTR inh, LMP1 NFkB inh, Shn3 3UTR inh)
CNC[C@H]1OCCCC[C@H](C)Oc2ccc(NC(=O)Nc3c(C)noc3C)cc2C(=O)N([C@@H](C)CO)C[C@H]1C	none (no result: FN deposition inh, aSyn 5UTR inh, LMP1 NFkB inh, Shn3 3UTR inh)
CC(C)C(=O)Nc1ccc2c(c1)C(=O)N(C)[C@H]1CC[C@H](CC(=O)Nc3cccc(F)c3)O[C@@H]1CO2	none (no result: aSyn 5UTR inh, LMP1 NFkB inh, Shn3 3UTR inh)
CO[C@H]1CN(C)C(=O)c2ccc(NS(=O)(=O)c3cn(C)cn3)cc2OC[C@@H](C)N(CC2CC2)C[C@@H]1C	none (no result: aSyn 5UTR inh, LMP1 NFkB inh, Shn3 3UTR inh)
Cc1ccc(S(=O)(=O)Nc2ccc3c(c2)C(=O)N([C@@H](C)CO)C[C@H](C)[C@@H](CN(C)C(=O)Nc2cccc4ccccc24)OCCCC[C@H](C)O3)cc1	PAX8 reporter 70.2 (no result: aSyn 5UTR inh, LMP1 NFkB inh, Shn3 3UTR inh)
COc1ccc(-c2nc(-c3ccccc3OC)no2)cc1OC	none (no result: EWS-Fli inh, PAX8 reporter)
O=C(C[C@@H]1CC[C@H]2[C@@H](COC[C@@H](O)CN2Cc2ccc(Oc3ccccc3)cc2)O1)N1CCOCC1	none (no result: aSyn 5UTR inh, LMP1 NFkB inh, Shn3 3UTR inh)
O=C(C[C@@H]1CC[C@H]2[C@@H](COC[C@H](O)CN2Cc2ccc(Oc3ccccc3)cc2)O1)N1CCN(c2ccccc2)CC1	PAX8 reporter 64 (no result: aSyn 5UTR inh, LMP1 NFkB inh, Shn3 3UTR inh)
O=[N+]([O-])c1ccc(-c2nc(C(Cl)Cl)c3ccccc3n2)cc1	aSyn 5UTR inh 128.7, EWS-Fli inh 67.4
Cc1ccc(S(=O)(=O)Nc2ccc3c(c2)C(=O)N([C@@H](C)CO)C[C@H](C)[C@@H](CN(C)C(=O)Nc2cccc4ccccc24)OCCCC[C@@H](C)O3)cc1	PAX8 reporter 80.5 (no result: aSyn 5UTR inh, LMP1 NFkB inh, Shn3 3UTR inh)
CCc1ccc(/C=N/NC(=O)c2cc(-c3ccncc3)nc3ccccc23)s1	aSyn 5UTR inh 83 (no result: EWS-Fli inh)
CCCCCCSC1=C(C#N)C(c2ccc(C)o2)CC(=O)N1 (stereo unspecified)	none (no result: FN deposition inh, EWS-Fli inh, PAX8 reporter)
O=C(C1CC1)N1C[C@@H]2[C@H](c3ccccc31)[C@@H](CO)N2C(=O)c1ccccc1F	none (no result: aSyn 5UTR inh, EWS-Fli inh, LMP1 NFkB inh, PAX8 reporter, Shn3 3UTR inh)
CC(NC(=O)CSc1ncccn1)c1ccc(Cl)cc1Cl (stereo unspecified)	none
COc1ccc(C(C)(O)c2nc(-c3ccccc3C)cs2)cc1 (stereo unspecified)	EWS-Fli inh 60 (no result: aSyn 5UTR inh, LMP1 NFkB inh)
O=C(O)c1ccccc1C(=O)Nc1ccccc1	none (no result: EWS-Fli inh)
COc1cc(/C=C/c2ccc3c(Br)cc(Br)c(O)c3n2)ccc1O	aSyn 5UTR inh 65, PAX8 reporter 73
N#C[C@H]1[C@@H](c2ccc(C#Cc3ccc(F)cc3)cc2)[C@H](CO)N1C(=O)Nc1ccc(F)cc1	PAX8 reporter 94 (no result: aSyn 5UTR inh, LMP1 NFkB inh, Shn3 3UTR inh)
CCc1cccc(N=c2c([N+](=O)[O-])nn(-c3ccc4c(c3)OCCO4)n2O)c1	PAX8 reporter 101
COc1cccc(-c2sc3ccccc3c2-c2ccc(OCCN3CCCC3)cc2)c1	none (no result: aSyn 5UTR inh)
CCCN(CCC)S(=O)(=O)c1ccc(NC(=O)c2cc(C(=O)OC)cc([N+](=O)[O-])c2)cc1	PAX8 reporter 66 (no result: EWS-Fli inh)
O=[N+]([O-])c1ccc2nc(SCc3cn4ccccc4n3)[nH]c2c1	PAX8 reporter 102
COc1ccc(NC(=O)Nc2cccc3c2O[C@@H](CN(C)C(=O)Nc2ccccc2)[C@H](C)CN([C@H](C)CO)C3=O)cc1	none (no result: FN deposition inh, aSyn 5UTR inh, LMP1 NFkB inh, PAX8 reporter, Shn3 3UTR inh)
CC1(C)Cc2nc3sc4c(SCC(=O)O)ncnc4c3cc2CO1	LMP1 NFkB inh 52.3
C[C@H]1CN([C@@H](C)CO)C(=O)c2cccc(NS(=O)(=O)c3ccccc3)c2O[C@@H]1CN(C)S(=O)(=O)c1cccs1	none (no result: FN deposition inh, aSyn 5UTR inh, LMP1 NFkB inh, PAX8 reporter, Shn3 3UTR inh)
COC(=O)c1c(NC(=O)CN2CCN(c3ccccc3Cl)CC2)sc(C)c1C	FN deposition inh 34 (no result: EWS-Fli inh)
COc1ccc(C(C)(O)c2nc(-c3ccncc3)cs2)cc1 (stereo unspecified)	EWS-Fli inh 59 (no result: aSyn 5UTR inh, LMP1 NFkB inh)
CCC(=O)N1C[C@@H](O)COC[C@@H]2O[C@H](CC(=O)N3CCCCC3)CC[C@H]21	none (no result: aSyn 5UTR inh, LMP1 NFkB inh, Shn3 3UTR inh)
N#Cc1cccc(-c2ccc(C3[C@@H]4CN(C(=O)C5CC5)C[C@H]3N4)cc2)c1 (stereo partly specified)	PAX8 reporter 98.0! (no result: aSyn 5UTR inh, LMP1 NFkB inh, Shn3 3UTR inh)
O=C(Cc1ccccc1)c1ccccc1C(=O)N1CCCCC1	PAX8 reporter 108
CC(=O)Oc1cccc(N2C(=O)c3ccccc3C2=O)c1	PAX8 reporter 78
CCC(=O)N[C@H]1C=C[C@H](CC(=O)NCc2cc(F)cc(F)c2)O[C@@H]1CO	none (no result: aSyn 5UTR inh, LMP1 NFkB inh, Shn3 3UTR inh)
Cc1cc(C)c2oc(-c3cccc(N)c3)nc2c1	none

High-throughput results: PubChem BioAssay, Broad Institute
